Folding enthalpy and Tm data for 36 sequences are collected here from the array DNA melting data of Ke et al. (doi:10.1101/2024.01.08.574731).

Data set [1] in a line: folding enthalpy; higher = less favourable; fluorescence melt of hairpins on a sequencing array, two-state fit. Particulars: sodium 0.088 M. The method in brief: (§1)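 Cy3 fluorescence of library hairpins on a sequenced MiSeq flow cell, with annealed Cy3 and quencher oligos, was imaged in 50 mM Na-HEPES pH 8.0, 25 mM NaCl in 2.5 °C steps up to 60 °C. Signals were normalised to pre-quench Cy3 and to control variants. Melting temperature and folding enthalpy came from bootstrapped two-state fits, inverse-variance combined over four replicates. Fitted temperatures were raised by 9.35 °C to match UV melts.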

The nature of data set [2]: melting temperature; fluorescence melt of hairpins on a sequencing array, two-state fit, raised by 9.35 °C to match UV melts. The conditions noted are these: sodium 0.088 M. The method in brief: as §1

Regarding GCTCTACGAAAGTAAAGC (((.(((....))).))), the folding enthalpy in data set [1] was -22.9 kcal/mol. Also, the Tm in data set [2] amounted to 38.4 °C.
For GCTCTCACGAAAGTGAGC (((..(((....)))))), the folding enthalpy in data set [1] was -7.6 kcal/mol. In data set [2], the Tm came out at 35.8 °C.
Taken in the same sequence, the figures for GCTCTCCCGAAAGGGAGC (((..(((....)))))) were -7.28 kcal/mol and 33 °C.
With GCTCTCGAAAGAGAAGC ((((((....))).))), the folding enthalpy in data set [1] was -22 kcal/mol. In addition, the Tm in data set [2] stood at 49.8 °C.
GCTCTCGAAAGAGATAGC ((((((....)))..))): in data set [1], the folding enthalpy is -22.6 kcal/mol. The Tm in data set [2] amounted to 41.8 °C.
On to GCTCTCGAAAGAGCTAGC ((((((....)))..))), for which the folding enthalpy in data set [1] is -15.5 kcal/mol. In data set [2], the Tm is 50.3 °C.
For GCTCTCGAAAGAGGTAGC ((((((....)))..))) the same measures were -25.4 kcal/mol and 38.4 °C.
Taken in the same sequence, the figures for GCTCTCGAAAGAGTGAGC ((((((....)))..))) were -26 kcal/mol and 41.6 °C.
Consider GCTCTCGGAAACGGGAGC ((((.((....)).)))), for which the folding enthalpy in data set [1] was -41.3 kcal/mol. Moreover, the Tm in data set [2] is 57.4 °C.
For GCTCTGCGAAAGCAAGC (((.(((....)))))) the same measures were -16.8 kcal/mol and 48.2 °C.
Taken in the same sequence, the figures for GCTCTGCGAAAGCGCAGC (((..((....))..))) were -11.4 kcal/mol and 37.6 °C.
Turning to GCTCTGCGAAAGCGTAGC (((..((....))..))), in data set [1], the folding enthalpy was -17.6 kcal/mol. The Tm in data set [2] was 38.2 °C.
For GCTCTGGGAAACCAGAAC (.(((((....))))).) the same measures were -16.9 kcal/mol and 37.1 °C.
Consider GCTCTGGGAAACCAGAGC (((((((....))))))), for which the folding enthalpy in data set [1] is -42.5 kcal/mol. In data set [2], the Tm worked out at 69 °C.
As for GCTCTTCGAAAGAATAGC (((.(((....))).))), the folding enthalpy in data set [1] is -30.7 kcal/mol. In data set [2], the Tm was 38.5 °C.
GCTCTTGAAAAAGAGC ((((((....)))))): the folding enthalpy in data set [1] is -32.6 kcal/mol. The Tm in data set [2] was determined as 58.1 °C.
Regarding GCTCTTTCGAAAGAAAGC (((..(((....)))))), the folding enthalpy in data set [1] is -13.4 kcal/mol. Also, the Tm in data set [2] is 32.5 °C.
Regarding GCTGAAACGAAAGTTAGC (((..(((....)))))), the folding enthalpy in data set [1] is -20.6 kcal/mol. Also, the Tm in data set [2] was 35 °C.
GCTGAACCGAAAGGTAGC (((..(((....)))))): the folding enthalpy in data set [1] was -21.9 kcal/mol. The Tm in data set [2] was determined as 42.1 °C.
Taken in the same sequence, the figures for GCTGAACGAAAGTTAGC (((.(((....)))))) were -26 kcal/mol and 44.1 °C.
For GCTGAAGCGAAAGCTAGC (((..(((....)))))) the same measures were -18.6 kcal/mol and 44.6 °C.
For GCTGAAGGAAACTTTAGC (((.(((....))).))), the folding enthalpy in data set [1] was -29.2 kcal/mol. In addition, the Tm in data set [2] was 41.5 °C.
For GCTGACACGAAAGTGAGC (((..(((....)))))) the same measures were -18.3 kcal/mol and 40.3 °C.
For GCTGACCGAAAGGTAAGC (((.(((....))).))) the same measures were -33.5 kcal/mol and 57.8 °C.
In the case of GCTGACGAAAGTCAGAGC ((((((....)))..))), the folding enthalpy in data set [1] is -13.4 kcal/mol. In data set [2], the Tm came out at 55.8 °C.
For GCTGACGAAAGTCCAAGC ((((((....)))..))), in data set [1], the folding enthalpy was -16.5 kcal/mol. In addition, the Tm in data set [2] turned out to be 43.5 °C.
For the sequence GCTGACGAAAGTCCAGC ((((((....))).))), the folding enthalpy in data set [1] is -24.7 kcal/mol. In addition, the Tm in data set [2] came out at 54.5 °C.
For GCTGACGGAAACACCAGC ((((..(....)..)))), in data set [1], the folding enthalpy is -13.1 kcal/mol. The Tm in data set [2] is 33.3 °C.
As for GCTGACGGAAACGTCGGC ((.((((....)))).)), the folding enthalpy in data set [1] was -48.3 kcal/mol. The Tm in data set [2] came to 63.3 °C.
In the case of GCTGAGCCGAAAGGCAGC (((..(((....)))))), in data set [1], the folding enthalpy is -15.2 kcal/mol. Further, the Tm in data set [2] worked out at 51.7 °C.
Taken in the same sequence, the figures for GCTGAGCGAAAGCACAGC ((((.((....)).)))) were -35.6 kcal/mol and 67.8 °C.
GCTGAGCGAAAGCCCCGC ((.(.((....)).).)): the folding enthalpy in data set [1] is -12 kcal/mol. Also, in data set [2], the Tm worked out at 35.8 °C.
Regarding GCTGAGCGAAAGCCCGGC ((.(.((....)).).)), in data set [1], the folding enthalpy is -20.1 kcal/mol. The Tm in data set [2] was determined as 52.2 °C.
In the case of GCTGAGCGAAAGCGGAGC (((..((....))..))), in data set [1], the folding enthalpy was -26.9 kcal/mol. For the same sequence, in data set [2], the Tm turned out to be 62.4 °C.
For the sequence GCTGAGCGAAAGCTACGC ((..(((....)))..)), the folding enthalpy in data set [1] was -16.3 kcal/mol. Besides, the Tm in data set [2] turned out to be 44.4 °C.
Taken in the same sequence, the figures for GCTGAGCGAAAGCTTCGC ((..(((....)))..)) were -13.4 kcal/mol and 49.5 °C.
